Assay results: ChEMBL document CHEMBL3861950, “Design, synthesis and evaluation of novel 19F magnetic resonance sensitive protein tyrosine phosphatase inhibitors” (Medchemcomm, 2016)

Tests used:
[1] = target: T1, Receptor-type tyrosine-protein phosphatase C (Homo sapiens, UniProt P08575); test: Inhibition of recombinant CD45 (unknown origin) using pNPP as substrate by spectrophotometric method
T1 sequence (P08575 whole entry): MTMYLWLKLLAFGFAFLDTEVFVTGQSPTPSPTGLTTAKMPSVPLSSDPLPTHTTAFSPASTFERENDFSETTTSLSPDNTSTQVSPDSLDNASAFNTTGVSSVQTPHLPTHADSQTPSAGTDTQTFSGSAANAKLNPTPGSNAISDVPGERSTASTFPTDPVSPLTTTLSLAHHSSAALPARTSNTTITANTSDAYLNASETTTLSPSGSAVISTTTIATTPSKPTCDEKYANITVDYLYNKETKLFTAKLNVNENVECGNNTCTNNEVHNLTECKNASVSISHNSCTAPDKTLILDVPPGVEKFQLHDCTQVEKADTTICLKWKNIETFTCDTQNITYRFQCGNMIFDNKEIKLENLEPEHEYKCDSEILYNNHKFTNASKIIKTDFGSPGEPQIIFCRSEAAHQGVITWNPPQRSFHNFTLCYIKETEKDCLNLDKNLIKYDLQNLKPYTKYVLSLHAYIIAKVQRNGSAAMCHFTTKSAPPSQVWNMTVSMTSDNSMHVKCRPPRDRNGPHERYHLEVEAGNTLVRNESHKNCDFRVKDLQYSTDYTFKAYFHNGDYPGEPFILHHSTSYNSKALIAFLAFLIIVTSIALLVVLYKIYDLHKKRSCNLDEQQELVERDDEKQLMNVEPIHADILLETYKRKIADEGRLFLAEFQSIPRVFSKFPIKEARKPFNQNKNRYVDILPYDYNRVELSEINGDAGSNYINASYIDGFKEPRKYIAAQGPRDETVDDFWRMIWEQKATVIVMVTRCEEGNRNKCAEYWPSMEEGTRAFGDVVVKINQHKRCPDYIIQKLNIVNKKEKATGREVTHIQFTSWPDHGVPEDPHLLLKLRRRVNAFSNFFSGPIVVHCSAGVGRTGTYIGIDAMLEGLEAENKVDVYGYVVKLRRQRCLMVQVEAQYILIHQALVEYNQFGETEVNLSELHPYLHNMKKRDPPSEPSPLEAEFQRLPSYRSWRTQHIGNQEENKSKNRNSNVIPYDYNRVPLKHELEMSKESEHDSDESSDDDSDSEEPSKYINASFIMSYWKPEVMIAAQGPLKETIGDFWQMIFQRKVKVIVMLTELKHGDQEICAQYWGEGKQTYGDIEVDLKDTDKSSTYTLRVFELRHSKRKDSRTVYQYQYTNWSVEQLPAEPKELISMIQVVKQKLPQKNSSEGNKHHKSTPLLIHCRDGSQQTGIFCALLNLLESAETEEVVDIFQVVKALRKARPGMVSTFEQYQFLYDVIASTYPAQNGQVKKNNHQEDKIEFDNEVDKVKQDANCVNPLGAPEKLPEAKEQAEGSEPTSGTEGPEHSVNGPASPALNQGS
Outline: (§1)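 Recombinant PTP prepared in-house, assayed with pNPP substrate in 50 mM 3,3-dimethylglutarate buffer pH 7.0 containing 1 mM EDTA and 150 mM NaCl at 25 °C, in 96-well format. p-Nitrophenol product was quantified by absorbance at 405 nm. Non-enzymatic pNPP hydrolysis was corrected using a no-enzyme control.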

[2] = target: T2, Tyrosine-protein phosphatase non-receptor type 1 (Homo sapiens, UniProt P18031); test: Inhibition of recombinant PTP1B (unknown origin) using pNPP as substrate by spectrophotometric method; outline: as §1
T2 sequence (P18031 whole entry): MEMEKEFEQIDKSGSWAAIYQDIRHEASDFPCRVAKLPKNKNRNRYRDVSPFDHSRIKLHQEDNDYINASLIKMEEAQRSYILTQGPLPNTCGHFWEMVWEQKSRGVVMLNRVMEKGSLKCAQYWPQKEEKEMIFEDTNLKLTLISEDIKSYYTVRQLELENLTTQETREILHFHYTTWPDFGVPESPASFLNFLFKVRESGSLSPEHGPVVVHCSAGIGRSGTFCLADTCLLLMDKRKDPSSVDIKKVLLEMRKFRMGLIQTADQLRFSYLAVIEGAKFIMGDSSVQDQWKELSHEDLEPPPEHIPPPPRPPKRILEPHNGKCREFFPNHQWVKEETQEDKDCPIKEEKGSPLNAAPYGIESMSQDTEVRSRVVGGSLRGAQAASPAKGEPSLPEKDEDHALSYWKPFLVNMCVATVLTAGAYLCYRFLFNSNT

[3] = target: T3, Tyrosine-protein phosphatase non-receptor type 22 (Homo sapiens, UniProt Q9Y2R2); test: Inhibition of recombinant LYP (unknown origin) using pNPP as substrate by spectrophotometric method; outline: as §1
T3 sequence (Q9Y2R2 whole entry): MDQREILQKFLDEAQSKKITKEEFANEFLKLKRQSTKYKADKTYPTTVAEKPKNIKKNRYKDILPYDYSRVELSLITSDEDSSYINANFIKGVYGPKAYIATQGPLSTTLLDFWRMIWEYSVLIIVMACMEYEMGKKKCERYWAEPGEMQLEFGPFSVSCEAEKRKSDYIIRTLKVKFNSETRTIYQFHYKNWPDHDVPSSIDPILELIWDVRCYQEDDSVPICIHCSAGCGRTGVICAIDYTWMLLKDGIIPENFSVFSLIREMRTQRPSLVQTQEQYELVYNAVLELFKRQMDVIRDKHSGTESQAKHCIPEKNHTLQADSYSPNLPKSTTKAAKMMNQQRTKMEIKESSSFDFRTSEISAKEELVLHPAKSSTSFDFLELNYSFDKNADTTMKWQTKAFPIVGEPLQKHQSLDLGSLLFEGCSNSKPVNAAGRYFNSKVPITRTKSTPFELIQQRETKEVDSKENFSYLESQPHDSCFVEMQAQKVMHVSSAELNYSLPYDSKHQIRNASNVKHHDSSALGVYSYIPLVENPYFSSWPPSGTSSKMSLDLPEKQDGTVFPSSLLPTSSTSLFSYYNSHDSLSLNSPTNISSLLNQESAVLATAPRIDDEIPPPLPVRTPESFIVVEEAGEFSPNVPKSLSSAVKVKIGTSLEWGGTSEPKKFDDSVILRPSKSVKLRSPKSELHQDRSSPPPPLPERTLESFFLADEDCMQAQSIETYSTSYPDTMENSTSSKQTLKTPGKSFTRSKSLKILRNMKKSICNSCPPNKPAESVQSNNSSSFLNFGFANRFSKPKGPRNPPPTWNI

[4] = target: T4, Tyrosine-protein phosphatase non-receptor type 11 (Homo sapiens, UniProt Q06124); test: Inhibition of recombinant SHP2 (unknown origin) using pNPP as substrate by spectrophotometric method; outline: as §1
T4 sequence (Q06124 whole entry): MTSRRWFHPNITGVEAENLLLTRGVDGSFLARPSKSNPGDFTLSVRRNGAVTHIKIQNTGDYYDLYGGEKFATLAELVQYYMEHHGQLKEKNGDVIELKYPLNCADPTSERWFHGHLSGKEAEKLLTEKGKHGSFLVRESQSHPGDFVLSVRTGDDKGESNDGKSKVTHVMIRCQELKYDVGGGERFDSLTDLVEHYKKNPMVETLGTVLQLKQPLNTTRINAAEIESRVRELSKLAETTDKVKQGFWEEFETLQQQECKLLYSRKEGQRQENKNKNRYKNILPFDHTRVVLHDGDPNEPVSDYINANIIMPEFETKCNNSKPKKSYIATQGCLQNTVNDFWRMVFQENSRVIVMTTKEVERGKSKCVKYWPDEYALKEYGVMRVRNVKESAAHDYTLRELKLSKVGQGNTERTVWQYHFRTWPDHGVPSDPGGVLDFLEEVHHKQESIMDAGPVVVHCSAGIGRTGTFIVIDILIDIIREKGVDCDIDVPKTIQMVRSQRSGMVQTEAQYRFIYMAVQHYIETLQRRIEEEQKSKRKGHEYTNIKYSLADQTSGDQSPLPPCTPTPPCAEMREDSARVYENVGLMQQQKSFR

[5] = target: Tyrosine-protein phosphatase non-receptor type 13 (Homo sapiens, UniProt Q12923); test: Inhibition of recombinant FAP1 (unknown origin) using pNPP as substrate by spectrophotometric method; outline: as §1
Sequence of Tyrosine-protein phosphatase non-receptor type 13 (Q12923 whole entry): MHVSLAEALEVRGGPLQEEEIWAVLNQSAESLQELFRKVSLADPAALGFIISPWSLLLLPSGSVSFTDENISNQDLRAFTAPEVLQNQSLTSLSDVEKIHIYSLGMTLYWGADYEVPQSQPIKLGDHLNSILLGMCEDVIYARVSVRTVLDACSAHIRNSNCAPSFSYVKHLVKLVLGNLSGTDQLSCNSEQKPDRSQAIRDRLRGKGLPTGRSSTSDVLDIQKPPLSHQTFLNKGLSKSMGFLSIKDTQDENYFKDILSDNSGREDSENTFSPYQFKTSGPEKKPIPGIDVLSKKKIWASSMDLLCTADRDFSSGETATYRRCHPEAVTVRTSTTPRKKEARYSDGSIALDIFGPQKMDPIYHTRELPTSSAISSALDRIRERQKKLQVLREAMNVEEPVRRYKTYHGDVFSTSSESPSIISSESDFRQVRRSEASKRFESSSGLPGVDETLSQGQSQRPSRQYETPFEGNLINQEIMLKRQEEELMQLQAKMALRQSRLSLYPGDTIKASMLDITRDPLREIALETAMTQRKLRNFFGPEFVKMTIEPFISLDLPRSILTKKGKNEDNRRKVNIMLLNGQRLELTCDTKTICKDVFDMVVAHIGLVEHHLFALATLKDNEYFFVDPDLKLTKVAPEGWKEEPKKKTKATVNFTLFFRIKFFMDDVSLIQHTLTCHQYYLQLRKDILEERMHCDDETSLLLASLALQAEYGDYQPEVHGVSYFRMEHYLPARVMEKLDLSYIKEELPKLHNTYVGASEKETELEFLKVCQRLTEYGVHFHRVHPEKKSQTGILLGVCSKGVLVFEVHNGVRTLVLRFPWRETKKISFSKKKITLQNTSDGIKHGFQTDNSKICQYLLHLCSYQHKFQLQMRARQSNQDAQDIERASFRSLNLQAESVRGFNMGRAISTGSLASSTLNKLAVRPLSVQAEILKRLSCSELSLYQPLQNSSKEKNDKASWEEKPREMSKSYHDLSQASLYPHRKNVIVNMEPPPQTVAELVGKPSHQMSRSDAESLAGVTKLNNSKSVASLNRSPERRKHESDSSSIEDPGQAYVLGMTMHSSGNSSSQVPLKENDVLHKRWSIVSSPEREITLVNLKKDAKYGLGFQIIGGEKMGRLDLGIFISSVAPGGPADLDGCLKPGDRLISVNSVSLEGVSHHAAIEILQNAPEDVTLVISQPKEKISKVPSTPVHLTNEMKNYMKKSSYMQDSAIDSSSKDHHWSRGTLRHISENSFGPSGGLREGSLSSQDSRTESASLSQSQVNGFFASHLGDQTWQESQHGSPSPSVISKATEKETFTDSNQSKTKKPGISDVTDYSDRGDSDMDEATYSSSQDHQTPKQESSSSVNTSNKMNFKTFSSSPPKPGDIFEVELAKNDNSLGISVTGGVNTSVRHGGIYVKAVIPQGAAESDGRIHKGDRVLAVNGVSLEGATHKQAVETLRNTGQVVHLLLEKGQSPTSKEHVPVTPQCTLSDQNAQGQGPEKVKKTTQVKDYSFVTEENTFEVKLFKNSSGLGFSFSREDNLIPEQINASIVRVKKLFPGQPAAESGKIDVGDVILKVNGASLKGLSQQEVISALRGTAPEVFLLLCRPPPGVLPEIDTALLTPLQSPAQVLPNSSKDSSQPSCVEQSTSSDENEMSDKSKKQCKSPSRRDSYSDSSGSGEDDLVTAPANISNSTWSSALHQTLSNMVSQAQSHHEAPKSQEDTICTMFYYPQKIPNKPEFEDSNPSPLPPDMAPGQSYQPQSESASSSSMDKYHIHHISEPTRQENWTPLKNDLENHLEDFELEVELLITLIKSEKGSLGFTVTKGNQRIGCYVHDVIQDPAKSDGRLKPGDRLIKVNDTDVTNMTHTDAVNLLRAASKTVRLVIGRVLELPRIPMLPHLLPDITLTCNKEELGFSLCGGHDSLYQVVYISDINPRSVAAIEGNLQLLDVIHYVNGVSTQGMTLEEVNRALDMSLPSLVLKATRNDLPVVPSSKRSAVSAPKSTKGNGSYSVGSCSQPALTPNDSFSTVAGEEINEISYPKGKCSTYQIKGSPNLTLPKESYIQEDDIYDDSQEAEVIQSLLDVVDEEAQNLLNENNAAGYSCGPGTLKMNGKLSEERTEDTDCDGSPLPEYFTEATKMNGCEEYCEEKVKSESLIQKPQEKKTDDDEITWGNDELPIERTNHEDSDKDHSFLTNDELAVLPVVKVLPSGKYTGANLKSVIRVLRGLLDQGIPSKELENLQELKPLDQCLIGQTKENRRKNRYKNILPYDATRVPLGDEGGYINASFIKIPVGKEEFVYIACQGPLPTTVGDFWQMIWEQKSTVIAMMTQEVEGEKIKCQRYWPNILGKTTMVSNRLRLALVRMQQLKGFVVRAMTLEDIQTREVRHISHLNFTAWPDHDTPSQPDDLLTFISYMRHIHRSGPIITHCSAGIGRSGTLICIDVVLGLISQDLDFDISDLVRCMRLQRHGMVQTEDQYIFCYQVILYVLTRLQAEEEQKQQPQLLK

[6] = Inhibition of recombinant Mycobacterium tuberculosis PTPB using pNPP as substrate by spectrophotometric method
Outline: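 Recombinant enzyme made in-house. Substrate pNPP in 50 mM 3,3-dimethylglutarate buffer, pH 7.0, with 1 mM EDTA and 150 mM NaCl, at 25 °C, screened in 96-well format. p-Nitrophenol product read at 405 nm. Non-enzymatic pNPP hydrolysis was corrected using a control without enzyme.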

Row | Compound | IC50 [1] | IC50 [2] | IC50 [3] | IC50 [4] | IC50 [5] | IC50 [6]
1 | O=C(COc1ccc2cc(C(O)(C(F)(F)F)C(F)(F)F)c(O)cc2c1)Nc1nc2ccccc2s1 | 10.9 µM | > 20 µM | 14.3 µM | 12.8 µM | 9.9 µM | 2.6 µM
2 | OC(c1ccccc1)(C(F)(F)F)C(F)(F)F | > 500 µM | > 500 µM | > 500 µM | > 500 µM | > 500 µM | > 500 µM
3 | Oc1c(C(O)(C(F)(F)F)C(F)(F)F)ccc2ccccc12 | > 500 µM | > 500 µM | > 500 µM | > 500 µM | > 500 µM | > 500 µM
4 | COc1ccc(CNC(=O)COc2ccc3cc(C(O)(C(F)(F)F)C(F)(F)F)c(O)cc3c2)cc1OC | > 20 µM | > 20 µM | > 20 µM | > 20 µM | > 20 µM | 18.1 µM
5 | CC(C)c1ccc(NC(=O)COc2ccc3cc(C(O)(C(F)(F)F)C(F)(F)F)c(O)cc3c2)cc1 | 7.8 µM | 17.2 µM | 8.8 µM | 8.5 µM | 6.5 µM | 7.3 µM
6 | O=C(COc1ccc2cc(C(O)(C(F)(F)F)C(F)(F)F)c(O)cc2c1)NC1CC1 | > 20 µM | > 20 µM | > 20 µM | > 20 µM | > 20 µM | > 20 µM
7 | O=C(COc1ccc2cc(C(O)(C(F)(F)F)C(F)(F)F)c(O)cc2c1)NCc1ccccc1 | > 20 µM | > 20 µM | > 20 µM | > 20 µM | > 20 µM | > 20 µM
8 | O=C(COc1ccc2cc(C(O)(C(F)(F)F)C(F)(F)F)c(O)cc2c1)Nc1cccc2ccccc12 | 29.1 µM | > 20 µM | > 20 µM | > 20 µM | > 20 µM | 4.7 µM
9 | O=C(COc1ccc2cc(C(O)(C(F)(F)F)C(F)(F)F)c(O)cc2c1)Nc1ccc(N2CCOCC2)cc1 | > 20 µM | > 20 µM | > 20 µM | > 20 µM | > 20 µM | > 20 µM
10 | O=C(COc1ccc2cc(C(O)(C(F)(F)F)C(F)(F)F)c(O)cc2c1)N(c1ccccc1)c1ccccc1 | 14.9 µM | > 20 µM | 20.6 µM | 19.5 µM | 12.4 µM | > 20 µM
11 | Oc1c(-c2ccccc2)cccc1C(O)(C(F)(F)F)C(F)(F)F | 157 µM | 422 µM | 268 µM | 136 µM | 449 µM | 148 µM
12 | O=C(COc1ccc2cc(C(O)(C(F)(F)F)C(F)(F)F)c(O)cc2c1)NC12CC3CC(CC(C3)C1)C2 | 7.6 µM | 14.7 µM | 10.1 µM | 9 µM | 7.4 µM | > 20 µM
13 | Oc1cc2ccccc2cc1C(O)(C(F)(F)F)C(F)(F)F | 112 µM | 260 µM | 134 µM | 115 µM | 128 µM | 106 µM
14 | CCN(CC)C(=O)COc1ccc2cc(C(O)(C(F)(F)F)C(F)(F)F)c(O)cc2c1 | > 20 µM | > 20 µM | > 20 µM | > 20 µM | > 20 µM | > 20 µM
15 | Oc1ccc(-c2ccccc2)cc1C(O)(C(F)(F)F)C(F)(F)F | > 500 µM | > 500 µM | > 500 µM | 392 µM | > 500 µM | 351 µM
16 | Oc1cc(-c2ccccc2)ccc1C(O)(C(F)(F)F)C(F)(F)F | > 500 µM | > 500 µM | > 500 µM | > 500 µM | > 500 µM | > 500 µM
17 | Cc1ccc(O)c(C(O)(C(F)(F)F)C(F)(F)F)c1 | 207 µM | 360 µM | 303 µM | 202 µM | 454 µM | 180 µM
18 | O=C(COc1ccc2cc(C(O)(C(F)(F)F)C(F)(F)F)c(O)cc2c1)NCc1ccc(F)cc1 | > 20 µM | > 20 µM | > 20 µM | > 20 µM | > 20 µM | > 20 µM
19 | O=C(COc1ccc2cc(C(O)(C(F)(F)F)C(F)(F)F)c(O)cc2c1)NC1c2ccccc2-c2ccccc21 | 6.6 µM | 13.8 µM | 7.5 µM | 6.9 µM | 5.6 µM | 9.4 µM
20 | O=C(COc1ccc2cc(C(O)(C(F)(F)F)C(F)(F)F)c(O)cc2c1)Nc1ccccc1 | > 20 µM | – | > 20 µM | 19 µM | > 20 µM | 14.4 µM
